Experiments:
IKZF2 [1] = molecular target: T1, IKZF2 (Homo sapiens, UniProt Q96SW2+Q9UKS7); experiment: IKZF2 HiBiT degradation assay in HEK293 cells; assay type: cell-based; details: for Dmax: HEK293, read-out: IKZF2 degradation Dmax
SALL4 = SALL4 (Homo sapiens, UniProt Q9UJQ4); experiment: SALL4 HiBiT degradation assay in HEK293 cells; assay type: cell-based
Outline: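 Each HiBiT-tagged target construct was integrated into the FRT site by the FLP-IN system, and integration was checked by lytic HiBiT detection. Cells got test compound at 0.017 nM to 10 µM, with DMSO as vehicle control, for 6 h. HiBiT signal was then read by lytic luminescence detection. DC50 and Dmax came from a four-parameter dose-response fit.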

hERG channel = hERG channel (Homo sapiens, UniProt Q12809); experiment: hERG channel inhibition, manual patch-clamp; assay type: cell-based
IL-2 = IL-2 production in Jurkat cells; assay type: cell-based, human; details: Jurkat stimulated with anti-CD3/CD28, bead-to-cell ratio 1:4
IKZF2 [2] = molecular target: T1, IKZF2; experiment: IKZF2 FACS assay in primary human Tregs; assay type: cell-based; details: read-out: IKZF2 degradation Dmax in human Treg cells
Outline: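 Thawed human PBMCs were resuspended in RPMI with 10% FBS and 1% P/S. They were treated with test compound at 0.05 nM to 1 μM, with DMSO as vehicle control, for 3 or 6 h. IKZF2 in Treg cells was then assessed by FACS under a defined gating strategy.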

PK study in mice = assay type: in vivo; details: male, ICR, mouse, plasma, po, 3 mg/kg
PK study in rats = assay type: in vivo; details: male, Sprague Dawley, rat, plasma, po, 3 mg/kg

T1 sequence (Q9UKS7 whole entry): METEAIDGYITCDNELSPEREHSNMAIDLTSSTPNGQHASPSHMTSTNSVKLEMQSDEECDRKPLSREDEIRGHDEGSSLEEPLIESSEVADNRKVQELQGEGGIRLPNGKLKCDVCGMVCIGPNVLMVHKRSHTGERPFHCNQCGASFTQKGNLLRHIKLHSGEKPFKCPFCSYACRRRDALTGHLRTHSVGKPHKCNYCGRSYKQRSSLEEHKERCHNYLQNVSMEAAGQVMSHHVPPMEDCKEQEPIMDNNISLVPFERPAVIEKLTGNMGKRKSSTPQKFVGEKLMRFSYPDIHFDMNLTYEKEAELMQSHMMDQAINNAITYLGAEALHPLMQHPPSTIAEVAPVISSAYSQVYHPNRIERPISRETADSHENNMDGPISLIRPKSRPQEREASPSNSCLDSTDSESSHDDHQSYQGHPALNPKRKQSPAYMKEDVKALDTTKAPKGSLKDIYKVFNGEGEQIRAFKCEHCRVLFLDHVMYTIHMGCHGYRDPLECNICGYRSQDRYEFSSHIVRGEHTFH
T1 sequence (Q96SW2 whole entry): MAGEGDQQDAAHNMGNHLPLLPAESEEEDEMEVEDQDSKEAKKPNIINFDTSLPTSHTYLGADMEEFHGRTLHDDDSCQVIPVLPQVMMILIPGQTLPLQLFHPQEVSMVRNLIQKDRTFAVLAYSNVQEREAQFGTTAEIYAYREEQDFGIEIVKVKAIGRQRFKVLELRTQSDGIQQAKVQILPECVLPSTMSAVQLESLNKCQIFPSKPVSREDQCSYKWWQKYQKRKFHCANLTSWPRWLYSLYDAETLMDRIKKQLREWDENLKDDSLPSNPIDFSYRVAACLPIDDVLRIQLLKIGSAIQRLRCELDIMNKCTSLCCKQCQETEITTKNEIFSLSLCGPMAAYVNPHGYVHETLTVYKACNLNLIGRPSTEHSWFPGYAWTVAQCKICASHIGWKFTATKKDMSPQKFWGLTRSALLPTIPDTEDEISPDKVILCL
T1 sequence (Q16531 whole entry partner): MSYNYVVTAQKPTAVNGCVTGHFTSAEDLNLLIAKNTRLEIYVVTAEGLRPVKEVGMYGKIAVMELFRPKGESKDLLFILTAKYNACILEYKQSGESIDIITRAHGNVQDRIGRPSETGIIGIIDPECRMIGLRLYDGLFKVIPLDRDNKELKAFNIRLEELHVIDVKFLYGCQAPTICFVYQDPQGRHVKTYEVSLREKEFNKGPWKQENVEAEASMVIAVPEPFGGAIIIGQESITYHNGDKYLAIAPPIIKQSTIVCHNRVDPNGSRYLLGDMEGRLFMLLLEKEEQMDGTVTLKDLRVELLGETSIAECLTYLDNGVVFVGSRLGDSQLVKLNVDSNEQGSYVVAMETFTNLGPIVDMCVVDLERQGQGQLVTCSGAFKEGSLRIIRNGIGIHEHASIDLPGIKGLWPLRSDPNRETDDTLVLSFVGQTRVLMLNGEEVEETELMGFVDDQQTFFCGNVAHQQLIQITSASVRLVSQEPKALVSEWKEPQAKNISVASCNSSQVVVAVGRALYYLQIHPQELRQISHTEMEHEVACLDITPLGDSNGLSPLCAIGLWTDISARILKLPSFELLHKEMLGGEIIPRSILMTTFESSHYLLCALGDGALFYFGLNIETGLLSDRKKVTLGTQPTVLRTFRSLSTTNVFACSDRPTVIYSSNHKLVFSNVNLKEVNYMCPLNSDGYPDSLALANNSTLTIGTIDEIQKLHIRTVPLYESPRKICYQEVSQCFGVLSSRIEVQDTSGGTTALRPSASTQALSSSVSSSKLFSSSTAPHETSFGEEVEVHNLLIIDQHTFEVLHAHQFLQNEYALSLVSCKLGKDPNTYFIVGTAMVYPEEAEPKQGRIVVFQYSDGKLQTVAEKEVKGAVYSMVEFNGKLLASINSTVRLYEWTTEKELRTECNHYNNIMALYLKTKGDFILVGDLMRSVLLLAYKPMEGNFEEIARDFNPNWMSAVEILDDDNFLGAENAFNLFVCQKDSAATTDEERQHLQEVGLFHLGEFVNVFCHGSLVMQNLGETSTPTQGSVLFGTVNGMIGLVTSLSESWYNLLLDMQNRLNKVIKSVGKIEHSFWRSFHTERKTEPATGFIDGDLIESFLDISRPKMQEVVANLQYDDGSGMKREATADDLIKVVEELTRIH
Sequence of SALL4 (Q96SW2 whole entry partner): as the sequence (Q96SW2 whole entry) above
Sequence of SALL4 (Q16531 whole entry partner): as the sequence (Q16531 whole entry partner) above
Sequence of SALL4 (Q9UJQ4 whole entry): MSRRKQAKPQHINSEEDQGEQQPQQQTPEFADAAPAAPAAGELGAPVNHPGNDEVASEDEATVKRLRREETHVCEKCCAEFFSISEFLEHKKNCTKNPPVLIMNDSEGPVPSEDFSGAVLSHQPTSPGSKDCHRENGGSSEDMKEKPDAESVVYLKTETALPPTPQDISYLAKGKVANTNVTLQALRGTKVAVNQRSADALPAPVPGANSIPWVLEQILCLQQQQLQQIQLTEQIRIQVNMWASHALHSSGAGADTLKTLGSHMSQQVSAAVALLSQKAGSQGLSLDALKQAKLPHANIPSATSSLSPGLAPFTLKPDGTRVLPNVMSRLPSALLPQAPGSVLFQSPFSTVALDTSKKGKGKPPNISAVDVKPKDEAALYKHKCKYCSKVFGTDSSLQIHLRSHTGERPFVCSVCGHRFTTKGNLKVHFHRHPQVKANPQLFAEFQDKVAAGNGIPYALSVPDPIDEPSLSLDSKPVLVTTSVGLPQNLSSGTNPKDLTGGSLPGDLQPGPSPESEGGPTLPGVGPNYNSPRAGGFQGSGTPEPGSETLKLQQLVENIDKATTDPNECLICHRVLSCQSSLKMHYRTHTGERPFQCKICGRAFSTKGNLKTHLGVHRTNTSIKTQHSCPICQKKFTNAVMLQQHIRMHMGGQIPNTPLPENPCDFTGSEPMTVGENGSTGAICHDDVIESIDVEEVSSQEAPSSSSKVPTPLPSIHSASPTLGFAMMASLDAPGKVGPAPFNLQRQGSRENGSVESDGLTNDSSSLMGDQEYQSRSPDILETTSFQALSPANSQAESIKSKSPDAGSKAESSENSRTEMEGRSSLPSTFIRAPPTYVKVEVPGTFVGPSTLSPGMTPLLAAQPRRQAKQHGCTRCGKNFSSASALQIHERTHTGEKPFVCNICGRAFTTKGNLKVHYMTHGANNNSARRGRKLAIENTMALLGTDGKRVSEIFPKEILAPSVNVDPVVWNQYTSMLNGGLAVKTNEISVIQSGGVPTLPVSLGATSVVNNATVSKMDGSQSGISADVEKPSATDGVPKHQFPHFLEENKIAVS
Sequence of hERG channel (Q12809 whole entry): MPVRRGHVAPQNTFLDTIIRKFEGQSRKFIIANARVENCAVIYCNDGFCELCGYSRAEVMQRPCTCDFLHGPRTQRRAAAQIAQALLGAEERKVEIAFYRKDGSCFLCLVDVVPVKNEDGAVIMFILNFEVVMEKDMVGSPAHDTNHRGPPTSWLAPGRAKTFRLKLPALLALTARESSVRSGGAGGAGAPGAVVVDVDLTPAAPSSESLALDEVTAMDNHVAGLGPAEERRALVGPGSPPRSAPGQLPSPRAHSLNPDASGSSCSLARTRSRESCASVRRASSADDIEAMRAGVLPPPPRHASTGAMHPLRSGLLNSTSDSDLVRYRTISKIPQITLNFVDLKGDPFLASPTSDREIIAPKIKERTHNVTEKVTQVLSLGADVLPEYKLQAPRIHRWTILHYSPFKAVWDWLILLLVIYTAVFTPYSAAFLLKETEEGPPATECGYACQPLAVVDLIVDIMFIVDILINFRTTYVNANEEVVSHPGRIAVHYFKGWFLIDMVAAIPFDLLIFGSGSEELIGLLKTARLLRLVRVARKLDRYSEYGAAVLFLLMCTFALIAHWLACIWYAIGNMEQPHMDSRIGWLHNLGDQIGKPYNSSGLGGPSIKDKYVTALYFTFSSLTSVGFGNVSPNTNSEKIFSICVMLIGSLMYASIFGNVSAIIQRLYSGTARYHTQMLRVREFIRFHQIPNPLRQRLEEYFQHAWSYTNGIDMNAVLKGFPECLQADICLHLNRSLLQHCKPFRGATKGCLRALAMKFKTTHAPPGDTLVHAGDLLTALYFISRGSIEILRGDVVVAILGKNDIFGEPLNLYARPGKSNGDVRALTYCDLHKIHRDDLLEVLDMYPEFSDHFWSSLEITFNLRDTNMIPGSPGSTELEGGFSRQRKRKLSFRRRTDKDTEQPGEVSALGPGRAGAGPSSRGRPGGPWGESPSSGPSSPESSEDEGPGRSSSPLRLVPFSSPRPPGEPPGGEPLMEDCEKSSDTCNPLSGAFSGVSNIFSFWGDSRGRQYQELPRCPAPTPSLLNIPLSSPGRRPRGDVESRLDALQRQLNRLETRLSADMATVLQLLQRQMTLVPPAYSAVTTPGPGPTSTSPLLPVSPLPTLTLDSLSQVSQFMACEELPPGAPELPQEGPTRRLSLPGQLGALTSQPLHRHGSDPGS

Row | Compound | Dmax (IKZF2 [1]) [%] | further results
1 | O=C1CCC(N2Cc3cc(C4CCN(Cc5ccccc5)CC4)ccc3C2=O)C(=O)N1 (stereo not drawn) [DKY709] | 73 | time to reach maximal IKZF2 degradation (Dmax plateau) (IKZF2 [1]; IKZF2 HiBiT, HEK293): > 6 h; DC50 (IKZF2 [1]; read-out: IKZF2 degradation DC50, HiBiT, HEK293, 6 h): 1.5 nM; Dmax (SALL4; HEK293, read-out: SALL4 degradation Dmax): 55%; DC50 (SALL4; read-out: SALL4 degradation DC50, HiBiT, HEK293, 6 h): 4.9 nM; hERG inhibition IC30 (hERG channel): 3.0 µM; IL-2 concentration in the supernatant (in words) (IL-2): increase in IL-2 concentration in the supernatant; Dmax (IKZF2 [2]): 73%
2 | O=C1CCC(N2Cc3c(ccc4c3OCC43CCN(Cc4ccsc4)CC3)C2=O)C(=O)N1 (stereo not drawn) [Compound 15] | 84 | –
3 | O=C1CCC(N2Cc3c(ccc4c3OCC43CCN(Cc4ccccc4)C3)C2=O)C(=O)N1 (stereo not drawn) [Compound 8] | 33 | –
4 | O=C1CCC(N2Cc3c(ccc4c3OCC43CCN(Cc4ccccc4)CC3)C2=O)C(=O)N1 (stereo not drawn) [Compound 5] | – | AUC (PK study in mice): 1340 ng·h/mL; AUC (PK study in rats): 1170 ng·h/mL
5 | O=C1CCC(N2Cc3c(ccc4c3OCCC43CCN(Cc4ccccc4)CC3)C2=O)C(=O)N1 (stereo not drawn) [Compound 10] | 39 | –
6 | O=C1CCC(N2Cc3c(ccc4c3OCC43CCN(CC4CCCCC4)CC3)C2=O)C(=O)N1 (stereo not drawn) [Compound 13] | 69 | –
7 | O=C1CCC(N2Cc3c(ccc4c3OCC43CCC(Oc4ccccc4)CC3)C2=O)C(=O)N1 (stereo not drawn) [Compound 7] | 38 | –
8 | O=C1CCC(N2Cc3c(ccc4c3OCC43CCCN(Cc4ccccc4)CC3)C2=O)C(=O)N1 (stereo not drawn) [Compound 9] | 17 | –
9 | O=C1CCC(N2Cc3c(ccc4c3OCC43CCN(Cc4ccccc4)CC3(F)F)C2=O)C(=O)N1 (stereo not drawn) [Compound 12] | 68 | –
10 | O=C1CCC(N2Cc3c(ccc4c3OCC43CCN(Cc4ccccn4)CC3)C2=O)C(=O)N1 (stereo not drawn) [Compound 14] | 64 | –
